Experiment [1] addresses T1, DNA topoisomerase 2 (Drosophila melanogaster) (UniProt P15348).
T1 sequence (whole entry): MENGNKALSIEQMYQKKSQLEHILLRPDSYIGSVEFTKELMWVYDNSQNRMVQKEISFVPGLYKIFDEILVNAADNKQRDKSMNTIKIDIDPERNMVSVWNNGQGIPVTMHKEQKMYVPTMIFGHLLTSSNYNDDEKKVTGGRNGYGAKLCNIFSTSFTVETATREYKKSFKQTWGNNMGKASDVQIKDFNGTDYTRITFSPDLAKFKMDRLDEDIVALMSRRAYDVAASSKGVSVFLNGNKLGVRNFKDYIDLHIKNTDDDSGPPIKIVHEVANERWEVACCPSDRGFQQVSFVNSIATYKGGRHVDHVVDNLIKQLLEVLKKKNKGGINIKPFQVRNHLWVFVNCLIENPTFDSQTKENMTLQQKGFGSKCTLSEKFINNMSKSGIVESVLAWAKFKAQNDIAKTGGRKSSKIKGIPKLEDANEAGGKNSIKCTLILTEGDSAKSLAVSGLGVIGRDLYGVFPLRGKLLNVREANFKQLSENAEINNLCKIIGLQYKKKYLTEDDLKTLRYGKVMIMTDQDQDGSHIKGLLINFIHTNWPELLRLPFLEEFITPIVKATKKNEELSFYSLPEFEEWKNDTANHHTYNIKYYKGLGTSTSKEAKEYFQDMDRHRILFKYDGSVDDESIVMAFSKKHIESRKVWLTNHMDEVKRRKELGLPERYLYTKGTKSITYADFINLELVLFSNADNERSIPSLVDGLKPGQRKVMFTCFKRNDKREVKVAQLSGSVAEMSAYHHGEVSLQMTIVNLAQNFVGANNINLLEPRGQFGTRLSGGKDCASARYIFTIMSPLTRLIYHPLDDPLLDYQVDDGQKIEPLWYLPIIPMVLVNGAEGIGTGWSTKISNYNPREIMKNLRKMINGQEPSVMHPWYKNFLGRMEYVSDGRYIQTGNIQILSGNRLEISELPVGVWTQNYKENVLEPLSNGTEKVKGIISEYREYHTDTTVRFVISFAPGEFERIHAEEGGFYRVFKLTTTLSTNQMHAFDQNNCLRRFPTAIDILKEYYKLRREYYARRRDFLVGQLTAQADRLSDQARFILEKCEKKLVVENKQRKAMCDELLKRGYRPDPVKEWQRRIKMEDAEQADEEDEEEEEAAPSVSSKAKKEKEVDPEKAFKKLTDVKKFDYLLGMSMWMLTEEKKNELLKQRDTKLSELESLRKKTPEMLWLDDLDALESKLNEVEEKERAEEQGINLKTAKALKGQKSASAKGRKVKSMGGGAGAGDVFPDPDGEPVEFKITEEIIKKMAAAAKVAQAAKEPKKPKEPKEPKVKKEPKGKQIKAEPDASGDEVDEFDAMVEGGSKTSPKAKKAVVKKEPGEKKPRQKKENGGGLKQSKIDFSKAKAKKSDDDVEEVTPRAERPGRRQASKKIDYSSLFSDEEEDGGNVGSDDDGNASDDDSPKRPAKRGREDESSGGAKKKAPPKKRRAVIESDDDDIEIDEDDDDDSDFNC
In words: Inhibition of commercially obtained pure Drosophila Topoisomerase II in catalytic DNA unwinding. In short, it runs like this:
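Relaxation assay with supercoiled pBR322 (0.5 μg) and pure Drosophila topoisomerase II at 3 units per reaction. Buffer: 50 mM Tris-HCl pH 8.0, 120 mM KCl, 10 mM MgCl2, 1 mM ATP, 0.5 mM DTT, 30 μg/mL BSA. Drug added in DMSO.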

The subject of another experiment is XRS6. In words: Cytotoxicity against CHO cell line xrs6. The settings on record: Cricetulus griseus. In kind it is functional, cell-based. In short, it runs like this: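 MTT assay on DNA double-strand-break repair-deficient CHO xrs-6 cells grown in αMEM with serum, seeded at 60 000 cells/well and allowed to attach 4 h. Drug added from DMSO stock, final DMSO 1% or less, four replicate wells per dose. Exposure 18 h, then drug-free medium. Absorbance at 540 nm, compared against DMSO-only wells to give percent growth inhibition.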

Another experiment has as its system HCT-116. Put plainly: Cytotoxicity against HCT116 cells. In kind it is functional, cell-based. The settings on record: Homo sapiens. In short, it runs like this: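 HCT 116 human colon tumour cells in McCoy's medium with 10% FBS, seeded at 40 000 cells/well and allowed 4 h to attach. Drug added in DMSO (0.5%), 3 days continuous exposure, four replicate wells per dose. MTT (5 mg/mL in PBS) added for 4 h, formazan dissolved in acidic 2-propanol, A540 read against DMSO controls for percent growth inhibition.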

The nature of experiment [2]: Ratio of BR1 IC50 to xrs-6 IC50. In kind it is functional. In outline: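 MTT assay run in parallel on repair-competent CHO BR1 (40 000 cells/well) and repair-deficient xrs-6 (60 000 cells/well), both in αMEM with serum. 4 h attachment, then 18 h drug exposure from DMSO (final 1% or less), then drug-free medium. Four wells per dose, A540 against DMSO controls. The ratio is the BR1 IC50 divided by the xrs-6 IC50.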

In experiment [3] the target is DNA topoisomerase II (Homo sapiens) (UniProt P11388+Q02880). In words: In vitro inhibition of partially purified human ovarian carcinoma topoisomerase II of kDNA decatenation. Type of experiment: protein assay. In short, it runs like this:
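Decatenation of kinetoplast DNA (0.2 μg) by one unit of partially purified human ovarian carcinoma topoisomerase II in 50 mM Tris-HCl pH 8.0, 120 mM KCl, 10 mM MgCl2, 1 mM ATP, 0.5 mM DTT, 30 μg/mL BSA. Compound added in DMSO. Stopped with sarkosyl stop buffer, 1% agarose/ethidium gel, UV visualization. Value is the concentration apparently inhibiting 90% of monomer-length kDNA production.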

Structures are written as SMILES.

As to `O=C1c2c(O)ccc(O)c2C(=O)c2c(NCCNCCO)ccc(NCCNCCO)c21` [MITOXANTRONE], in experiment [1], the IC90 (as a rule, the point of the concentration-response curve where the effect stands at 90%) worked out at 56 µM. Further, in the experiment with XRS6, it took 0.001 µM to reach half-maximal inhibition (IC50).
In the case of `C[C@@]12CCCc3coc(c31)C(=O)c1cc3c(cc12)C(=O)C1=NCCS(=O)(=O)C1=C3O` [ADOCIAQUINONE A], the IC50 (commonly the concentration needed to halve the response being measured) with HCT-116 was determined as 24 µM; with XRS6, 78 µM. Besides, the Ratio in experiment [2] stood at 3.
With `C[C@@]12CCCc3coc(c31)C(=O)c1cc3c(cc12)C(=O)/C(=N/CCS(=O)(=O)O)C=C3O`, the half-maximal inhibitory concentration (IC50) in the experiment with HCT-116 was > 143 µM; in the experiment on XRS6, > 287 µM.
Consider `COC1=CC(=O)c2cc3c(cc2C1=O)C(=O)c1occ2c1[C@@]3(C)CCC2`, for which the half-maximal inhibitory concentration (IC50) stood at 28 µM with HCT-116 and 4.3 µM with XRS6. The Ratio in experiment [2] stood at 3.
On to `C[C@@]12CCCc3coc(c31)C(=O)c1cc3c(cc12)C(=O)C(Cl)=C(O)C3=O`, for which the results for the half-maximal inhibitory concentration (IC50) with HCT-116 and in the experiment with XRS6 were 33 µM and 27 µM, respectively. Besides, in experiment [2], the Ratio stood at 4.5.
`C[C@@]12CCCc3coc(c31)C(=O)c1cc3c(cc12)C(=O)C1=C(NCCS1(=O)=O)C3=O` [ADOCIAQUINONE B]: the figures for the IC90 in experiment [3] and in experiment [1] were < 11 µM and 78 µM, respectively. Moreover, the IC50 stood at 21 µM in the experiment with HCT-116 and 23 µM in the experiment on XRS6. The Ratio in experiment [2] is 3.
Turning to `COC1=CC(=O)c2cc3c(cc2C1=O)[C@]1(C)CCCc2coc(c21)C3=O`, the 50% inhibitory concentration (IC50) with HCT-116 was determined as 28 µM; in the experiment on XRS6, 4.3 µM. The Ratio in experiment [2] was found to be 3.
Turning to `COc1cc(NS(C)(=O)=O)ccc1Nc1c2ccccc2nc2ccccc12` [AMSACRINE], the IC50 in the experiment on XRS6 is 0.24 µM. In experiment [2], the Ratio amounted to 4.
Take `COc1cc([C@@H]2c3cc4c(cc3[C@@H](O[C@@H]3O[C@@H]5CO[C@@H](C)O[C@H]5[C@H](O)[C@H]3O)[C@H]3COC(=O)[C@H]23)OCO4)cc(OC)c1O` [ETOPOSIDE]: the IC90 in experiment [1] was determined as 85 µM. Besides, the IC50 in the experiment with XRS6 was 0.14 µM. Moreover, in experiment [2], the Ratio was 7.
For `C[C@@]12CCCc3coc(c31)C(=O)c1cc3c(cc12)C(=O)C=C(NCCS(=O)(=O)O)C3=O`, the 50% inhibitory concentration (IC50) with HCT-116 is > 143 µM; in the experiment on XRS6, > 287 µM.
`C[C@@]12CCCc3coc(c31)C(=O)c1cc3c(cc12)C(=O)C(=O)C(Cl)=C3O`: the IC50 amounted to 33 µM in the experiment with HCT-116 and 27 µM in the experiment on XRS6. In addition, the Ratio in experiment [2] is 4.5.

For the origin of these results see ChEMBL document CHEMBL1128184, “Topoisomerase II-mediated DNA cleavage by adocia- and xestoquinones from the Philippine sponge Xestospongia sp” (J Med Chem, 1995).
